Assay outcomes deposited in PubChem BioAssay by Sanford-Burnham Center for Chemical Genomics.
Only some compounds are listed: those with a hit (about 2.5% of all), similar ones and a draw of the others.
SENP7 inh: SENP7 protease inhibitors, primary screen, biochemical, luminescence, uHTS. Sentrin-specific protease 7 (Homo sapiens), Q9BQF6. recombinant SENP7, Z-RLRGG-aminoluciferin luminescence, 40 min. inhibition, % at 5 µM. hit rate 1.5% among 330,000. AID 434973, 2010;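 active means inhibition above about 50% at the single test dose, limit read from the data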;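 further: plate controls were DMSO with enzyme for no effect and no enzyme buffer wells for full effect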
SENP1 inh: human SENP1 catalytic domain inhibitors, primary screen, biochemical, FRET, uHTS; Sentrin-specific protease 1 (Homo sapiens), Q9P0U3; hit rate 0.21% among 360,000; recombinant SENP1 catalytic domain, CyPet-SUMO1-YPet FRET cleavage; inhibition, % at 10 µM; AID 624204, 2012;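 active means inhibition at least 30% at 10 µM, raw YFP signal under a set limit, fluorescence ratio 0.5 to 1.5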;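 further: 0% = enzyme with DMSO and 100% = no enzyme wells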
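Compound: 10 µM single point, 0.5% DMSO; Test system: hSENP1 catalytic domain, recombinant; Timing: 50 min reaction at room temperature; Technique: FRET, CFP and YFP emission; Control set: no-enzyme wells low, DMSO-plus-enzyme wells high control.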
SENP6 block: SENP6 protease inhibitors, primary screen, biochemical, luminescence, uHTS; Sentrin-specific protease 6 (Homo sapiens), Q9GZR1; Recombinant SENP6 catalytic domain, aminoluciferin luminescence; hit rate 1.8% among 330,000; inhibition, % at 10 µM;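 active means inhibition above about 50% at the single tested dose, limit read from the data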;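 further: plate controls were DMSO wells with enzyme for no effect and DMSO wells lacking enzyme for full effect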
SENP8 block-1: human SENP8 protease inhibitors, primary screen, biochemical, fluorescence, Nedd8 protein substrate, uHTS. Sentrin-specific protease 8 (Homo sapiens), Q96LD8. recombinant SENP8. inhibition, % at 20 µM. hit rate 0.64% among 360,000. AID 602440, 2012; in the data active means inhibition mostly above about 40%, no sharp cut-off; inactive means mostly below about 27%
Target sequence (Q96LD8 whole entry, looked up): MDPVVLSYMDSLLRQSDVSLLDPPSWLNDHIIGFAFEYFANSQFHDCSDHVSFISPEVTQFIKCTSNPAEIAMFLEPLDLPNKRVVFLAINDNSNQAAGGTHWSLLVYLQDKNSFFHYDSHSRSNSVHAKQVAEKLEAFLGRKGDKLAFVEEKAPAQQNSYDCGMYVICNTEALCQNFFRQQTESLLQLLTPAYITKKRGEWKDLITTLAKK
SENP8 block-2: SENP8 protease inhibitors, primary screen, biochemical, luminescence | purified SENP8, Z-RLRGG-aminoluciferin cleavage | Sentrin-specific protease 8 (Homo sapiens), Q96LD8 | inhibition, % at 10 µM | hit rate 1.2% among 330,000; in the data active means inhibition above about 50%
SENP8 confirm: SENP8 protease inhibitors, retest, confirmation, biochemical, luminescence, single concentration. shares compounds with SENP7 inh. Recombinant SENP8, Z-RLRGG-aminoluciferin luminescence, 60 min. inhibition, % at 12.5 µM. hit rate 40% among 6,200. AID 488912, 2010;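 active means mean inhibition across replicates above about 50%, limit read from the data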
SENP6 conf: SENP6 protease inhibitors, confirmation, biochemical, luminescence, single concentration | inhibition, % at 12.5 µM | recombinant SENP6, Z-RLRGG-aminoluciferin luminescence | hit rate 58% among 6,200 | shares compounds with SENP7 inh | AID 488915, 2010
SENP7 conf: SENP7 protease inhibitors, retest, confirmation, biochemical, luminescence, single concentration | recombinant SENP7, Z-RLRGG-aminoluciferin luminescence, 40 min | inhibition, % at 12.5 µM | shares compounds with SENP7 inh | hit rate 69% among 6,200 | AID 488917, 2010
Casp3 select: caspase-3 protease inhibitors, confirmation, selectivity assay for SENP inhibitor project, biochemical, single concentration. shares compounds with SENP7 inh. purified caspase-3, Z-DEVD-aminoluciferin luminescence, 60 min. inhibition, % at 12.5 µM. hit rate 60% among 6,200. AID 488918, 2010;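 active means mean inhibition above about 50%, limit read from the data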;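 further: plate controls were enzyme with DMSO for no effect and wells without caspase-3 for full effect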
Target sequence (P42574 28-227 limits assumed): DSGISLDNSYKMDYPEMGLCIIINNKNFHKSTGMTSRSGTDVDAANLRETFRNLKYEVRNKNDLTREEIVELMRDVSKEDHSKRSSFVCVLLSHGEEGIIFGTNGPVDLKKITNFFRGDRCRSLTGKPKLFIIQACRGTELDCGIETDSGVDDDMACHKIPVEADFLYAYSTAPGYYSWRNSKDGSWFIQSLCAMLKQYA
SENP luc ctr: counter-screen for SENP inhibitors: luminescence interference; hit rate 39% among 6,200; inhibition, % at 12.5 µM; Pre-incubated SENP8/Z-RLRGG-aminoluciferin, luciferase luminescence interference; shares compounds with SENP7 inh;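 active means mean inhibition above about 50% when retested at one dose, limit read from the data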;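 further: plate controls were DMSO wells with completed reaction for no effect and substrate without enzyme for full effect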
Numbers without * were called inactive; · = no result shown.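 How the source made its calls, unless noted: active means mean inhibition above about 50% in the one-dose retest (limit read from the data); inactive means the rest.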

SMILES | SENP7 inh | SENP1 inh | SENP6 block | SENP8 block-1 | SENP8 block-2 | SENP8 confirm | SENP6 conf | SENP7 conf | Casp3 select | SENP luc ctr
COc1ccccc1-c1nc(-c2ccccn2)no1 | 99* | 1 | 96* | -16 | 93* | 12 | 99* | 102* | 99* | 97*
Cc1ccnc2nc(C(=O)OCC(=O)NCc3cccc(Cl)c3)nn12 | 1 | -3 | 4 | 4 | 9 | · | · | · | · | ·
O=C(CSc1nc(-c2ccccc2)ns1)N1CCOCC1 | -1 | 0 | -20 | 10 | -5 | · | · | · | · | ·
O=C(Nc1c(Cl)cccc1Cl)c1cc(-c2ccco2)on1 | -2 | 0 | -24 | -2 | 5 | · | · | · | · | ·
CCOc1ccc(/C=C2\CCC(C3CCCC3)C2=O)cc1OC (stereo not given) | 1 | 3 | 18 | 11 | -3 | · | · | · | · | ·
Cc1ccc(N/C=C/C(=O)c2ccco2)c(O)c1 | 56* | -36 | 14 | -72 | 47 | 55* | 53* | 84* | 62* | 5
CCOC(=O)c1c(C)nc2c3ccccc3ccn12 | 78* | 2 | 74* | 0 | 53* | 63* | 60* | 89* | 74* | 65*
O=[N+]([O-])c1cccc(C=NNc2ccccc2)c1 | · | 1 | · | 10 | · | · | · | · | · | ·
O=C(O)c1ccccc1NS(=O)(=O)c1ccc(NN=Cc2ccc(F)cc2)c([N+](=O)[O-])c1 | 3 | 3 | 33 | 29 | 8 | · | · | · | · | ·
O=C(/C=C/c1cccs1)Nc1cccc(NC(=O)/C=C/c2cccs2)n1 | -8 | -4 | 6 | -49 | -11 | · | · | · | · | ·
CC1(C)CC2(CCO1)OC(=O)CC2C(=O)Nc1ccc(Br)cc1 (stereo not given) | 2 | 4 | 3 | 26 | 3 | · | · | · | · | ·
COc1cccc(-c2ccc3c(N)c(C(=O)NC4CC4)sc3n2)c1 | 50 | -32 | 60* | -460 | 46 | -16 | -14 | 19 | 10 | 24
Cc1ccc(C(=O)Nc2ccccc2[N+](=O)[O-])cc1S(=O)(=O)N1CCOCC1 | 4 | 2 | -2 | 8 | -4 | · | · | · | · | ·
CCc1ccc(C(=O)Nc2nc(C)cs2)s1 | 82* | 0 | 76* | -17 | 63* | 77* | 73* | 93* | 78* | 77*
CN1[C@@H](Cc2ccccc2)COc2cc(N3CCSCC3)ccc2S1(=O)=O | · | 0 | · | 15 | · | · | · | · | · | ·
O=C(COc1ccccc1)c1ccccc1 | · | 2 | · | 12 | · | · | · | · | · | ·
O=C1C(=Cc2ccccn2)CCc2ccccc21 | · | 1 | · | 4 | · | · | · | · | · | ·
c1ccc(-n2nc3c(ccc4cnnc43)[nH]2)cc1 | 87* | 2 | 89* | -479 | 74* | 50* | 83* | 97* | 71* | 30
O=C1/C(=C/c2ccc(O)cc2)CCc2ccc([N+](=O)[O-])cc21 | -2 | -6 | -28 | 21 | -31 | · | · | · | · | ·
O=C(O)c1c2c(nc3ccccc13)/C(=C/c1ccc(O)cc1)CC2 | 71* | -26 | 77* | -398 | 76* | 91* | 88* | 98* | 93* | 63*
CCOC(=O)N1CCN(C2=Nc3cccc4cccc2c34)CC1 | -1 | -18 | 75* | -39 | 48 | -20 | -17 | -4 | -5 | -2
Cc1[nH]n(-c2cccc3ccccc23)c(=O)c1/C=N/NC(=O)c1cccc([N+](=O)[O-])c1 | 11 | 2 | 15 | 8 | 3 | · | · | · | · | ·
CC1Cc2cc(/C=C3/SC(=S)N(C)C3=O)ccc2O1 (stereo not given) | 63* | -60 | 74* | 25 | 61* | 10 | 20 | 38 | 52* | -5
